Data set [1] relates to U-937. Description: Cytotoxicity against human U937 cells assessed as reduction in cell viability after 72 hrs by MTT assay. The note with it: U-937, 72 h.
In data set [2] the test system is MV4-11. Description: Cytotoxicity against human MV4-11 cells assessed as reduction in cell viability after 72 hrs by MTT assay. The note with it: MV4-11, 72 h. For orientation: Tetrazolium dyes change colour on reduction, which living cells bring about.
In data set [3] the target is T1, Histone deacetylase (Homo sapiens) (UniProt Q13547+O15379+Q9UBN7+Q92769+Q9UQL6+Q8WUI4+Q9BY41+Q96DB2+P56524+Q9UKV0+Q969S8). Description: Inhibition of HDAC in human MV4-11 cells assessed as increase in acetylation of alpha-tubulin after 6 hrs by Western blot analysis. It is filed as cell-based. The procedure, abridged: (§1)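 Western blot of MV4-11 cells after 6 h exposure at the indicated concentrations, probing acetyl-histone H4 and acetyl-α-tubulin. Densitometry normalized to GAPDH, fold change relative to SAHA treatment. Blot representative of three experiments.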

Data set [4] has as its target T1, Histone deacetylase (Homo sapiens). In words: Inhibition of HDAC in human MV4-11 cells assessed as increase in acetylation of histone H4 after 6 hrs by Western blot analysis. It is filed as cell-based. The procedure, abridged:
as §1
Background: A western blot detects proteins with antibodies after separation by electrophoresis.

The target is the same in data set [5]. Description: Inhibition of HDAC in human U937 cells assessed as increase in acetylation of alpha-tubulin after 6 hrs by Western blot analysis. It is filed as cell-based.
Data set [6] shares this target. Description: Inhibition of HDAC in human U937 cells assessed as increase in acetylation of histone H4 after 6 hrs by Western blot analysis. In kind it is cell-based.
For data set [7] the target is unchanged. Description: Inhibition of HDAC in human PBMC assessed as increase in acetylation of histone H4 at 5 to 10 uM after 6 hrs by Western blot analysis. In kind it is cell-based. The procedure, abridged: (§2)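 Peripheral blood mononuclear cells from one healthy donor, treated at 5 and 10 μM and compared against vehicle control. Acetyl-histone H4 and acetyl-α-tubulin assessed by Western blot.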

For data set [8] the target is unchanged. Description: Inhibition of HDAC in human PBMC assessed as increase in acetylation of alpha-tubulin at 5 to 10 uM after 6 hrs by Western blot analysis. It is filed as cell-based. A digest of the protocol:
as §2

The subject of the next data set is PBMC. Description: Cytotoxicity against human PBMC assessed as reduction in cell viability after 72 hrs by MTT assay. It is filed as functional, cell-based. The procedure, abridged:
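Peripheral blood mononuclear cells from two healthy donors, viability measured by MTT assay.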

A short description of data set [9]: Chemical stability of the compound in PBS at 100 uM at pH 7.4 after 72 hrs at 37 degC in presence of GSH by HPLC method. It is filed as physicochemical. The note with it: buffer, pH 7.4, 72 h.
The test system of data set [10] is MV4-11. Description: Cytotoxicity against human MV4-11 cells assessed as reduction in cell viability at 2.5 uM pretreated with GSH for 2 hrs followed by compound addition measured after 72 hrs by MTT assay. In kind it is functional, cell-based.
The subject of data set [11] is MV4-11. In words: Cytotoxicity against human MV4-11 cells assessed as reduction in cell viability at 2.5 uM pretreated with GSHEE for 2 hrs followed by compound addition measured after 72 hrs by MTT assay. It is filed as functional, cell-based.
Data set [12] deals with MV4-11. In words: Cytotoxicity against human MV4-11 cells assessed as reduction in cell viability at 2.5 uM pretreated with catalase for 2 hrs followed by compound addition measured after 72 hrs by MTT assay. In kind it is functional, cell-based.
The subject of data set [13] is MV4-11. In words: Cytotoxicity against human MV4-11 cells assessed as reduction in cell viability at 2.5 uM pretreated with SOD for 2 hrs followed by compound addition measured after 72 hrs by MTT assay. In kind it is functional, cell-based.
The subject of data set [14] is MV4-11. In words: Cytotoxicity against human MV4-11 cells assessed as reduction in cell viability at 2.5 uM pretreated with LPS for 2 hrs followed by compound addition measured after 72 hrs by MTT assay. In kind it is functional, cell-based.
Data set [15] has as its system MV4-11. In words: Cytotoxicity against human MV4-11 cells assessed as reduction in cell viability at 2.5 uM pretreated with BSO for 2 hrs followed by compound addition measured after 72 hrs by MTT assay. In kind it is functional, cell-based.
In data set [16] the test system is MV4-11. In words: Potentiation of cytarabine-induced cytotoxicity against human MV4-11 cells assessed as reduction in cell viability at 2.5 uM after 72 hrs by MTT assay. It is filed as functional, cell-based. The procedure, abridged: (§3)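 MV4-11 cells given prodrug (2.5 or 0.5 μM) with cytarabine for 72 h. Viability by MTT; mean ± SD, n = 6.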
The test system of data set [17] is MV4-11. Description: Potentiation of cytarabine-induced cytotoxicity against human MV4-11 cells assessed as increase in cleaved caspase 3 level at 2.5 uM after 24 hrs by Western blot analysis. It is filed as functional, cell-based. The procedure, abridged:
(§4)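 MV4-11 cells exposed 24 h to prodrug (2.5 or 0.5 μM) and/or cytarabine (0.5 μM). Cleaved caspase-3 and cleaved PARP-1 detected by Western blot.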

In data set [18] the test system is MV4-11. In words: Potentiation of cytarabine-induced cytotoxicity against human MV4-11 cells assessed as increase in cleaved PARP level at 2.5 uM after 24 hrs by Western blot analysis. It is filed as functional, cell-based. A digest of the protocol:
as §4

The test system of data set [19] is MV4-11. In words: Cytotoxicity against human MV4-11 cells assessed as reduction in cell viability at 0.25 to 1 uM cotreated with 4-CPA measured after 72 hrs by MTT assay. In kind it is functional, cell-based.
In data set [20] the target is T1, Histone deacetylase (Homo sapiens). Conditions: at 1 µM.
Data set [21] has as its system U-937. In words: Cytotoxicity against human U937 cells assessed as reduction in cell viability at 0.25 to 2.5 uM after 72 hrs by MTT assay. In kind it is functional, cell-based.
Data set [22] has as its system MV4-11. Description: Potentiation of cytarabine-induced cytotoxicity against human MV4-11 cells assessed as reduction in cell viability at 0.5 uM after 72 hrs by MTT assay. In kind it is functional, cell-based. A digest of the protocol:
as §3

In data set [23] the test system is MV4-11. In words: Potentiation of cytarabine-induced cytotoxicity against human MV4-11 cells assessed as increase in cleaved caspase 3 level at 0.5 uM after 24 hrs by Western blot analysis. In kind it is functional, cell-based. A digest of the protocol:
as §4

Data set [24] has as its system MV4-11. Description: Potentiation of cytarabine-induced cytotoxicity against human MV4-11 cells assessed as increase in cleaved PARP level at 0.5 uM after 24 hrs by Western blot analysis. It is filed as functional, cell-based. The procedure, abridged:
as §4

In data set [25] the test system is MV4-11. In words: Cytotoxicity against human MV4-11 cells assessed as reduction in cell viability at 0.05 to 0.5 uM cotreated with up to 500 nM of 4-CPA measured after 72 hrs by MTT assay. In kind it is functional, cell-based.
Data set [26] relates to MV4-11. Description: Cytotoxicity against human MV4-11 cells assessed as reduction in cell viability up to 10 uM after 72 hrs by MTT assay. In kind it is functional, cell-based.

Calls of active or inactive are those of the source. The calls are words filed in the database; no cut-off is given here.

Broadly, the IC50 is the concentration needed to halve the response being measured. The inhibition is the relative decrease from the control value, in per cent.

`O=C(CCCCCCC(=O)Nc1ccccc1)NOCc1ccc(B(O)O)cc1`: the IC50 was 6.13 µM in the data set on U-937 [1], 3.07 µM in the data set with MV4-11 [2] and more than 10 µM in the data set with PBMC. The inhibition result in data set [3], in data set [4], in data set [5] and in data set [6] was “Dose-dependent effect” in each case. For the same molecule, the inhibition entry in data set [7] and in data set [8] was “inactive” in each case. Further, the Stability result in data set [9] is “Stable”. Moreover, the outcome with MV4-11 [10], in the data set with MV4-11 [11] and in the data set on MV4-11 [12] was inactive. Besides, the result in the data set with MV4-11 [13], with MV4-11 [14], with MV4-11 [15], in the data set with MV4-11 [16], in the data set on MV4-11 [17] and in the data set with MV4-11 [18] was Active.
Turning to `COc1cc(/C=C/C(=O)N2CCC=CC2=O)cc(OC)c1OCCCCCCC(=O)NO`, the result in the data set on MV4-11 [19] was Active. The same molecule returned an inhibition in data set [20] of 32%.
Turning to `COC(=O)CCCCCCOc1c(OC)cc(/C=C/C(=O)N2CCC=CC2=O)cc1OC`, the outcome in the data set with U-937 [21] was inactive.
As for `COc1cc(/C=C/C(=O)N2CCC=CC2=O)cc(OC)c1OCCCCCCC(=O)NOCc1ccc(B(O)O)cc1`, the half-inhibitory concentration (IC50) with U-937 [1] is 1.61 µM; in the data set on MV4-11 [2], 0.7 µM; with PBMC, 7.6 to 10 µM. Besides, the inhibition entry in data set [3], in [4], in [5] and in data set [6] was “Dose-dependent effect” in each case. Besides, the inhibition result in data set [7] and in data set [8] was “inactive” in each case. In addition, the result with MV4-11 [22], in the data set on MV4-11 [23] and with MV4-11 [24] was Active.
With `O=C(CCCCCCC(=O)Nc1ccccc1)NO`, the result with MV4-11 [25] was inactive. Besides, in the data set on PBMC, the result was Active.
For `O=C(CCCCCCC(=O)Nc1ccccc1)NCCc1ccc(B(O)O)cc1`, the outcome in the data set on MV4-11 [26] was inactive.
With `CC(=O)Oc1ccc(CCl)cc1`, the IC50 in the data set with MV4-11 [2] was 1.13 µM.

For the origin of these results see ChEMBL document CHEMBL4145661, “H2O2/Peroxynitrite-Activated Hydroxamic Acid HDAC Inhibitor Prodrugs Show Antileukemic Activities against AML Cells” (ACS Med Chem Lett, 2018).
